These results are taken from ChEMBL document CHEMBL3351977, “Chemotherapy of leishmaniasis part XIII: design and synthesis of novel heteroretinoid-bisbenzylidine ketone hybrids as antileishmanial agents” (Bioorg Med Chem Lett, 2015).

By IC50 is commonly meant the concentration at which inhibition is half-maximal. By CC50 is commonly meant the concentration at which the toxic effect on the cells reaches its halfway point.

The subject of data set [1] is Leishmania donovani. The experiment in a line: Antileishmanial activity against amastigote stage of Leishmania donovani MHOM/IN/80/Dd8 infected in mouse J774.1 cells after 72 hrs by luciferase reporter gene assay. The data set is classed as functional, organism-based. The essentials:
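Intracellular L. donovani amastigotes growing inside macrophages were exposed to a concentration series. IC50 was obtained by nonlinear regression of the concentration-response curve with a four-parameter Hill equation. Values are mean ± S.D. of three independent experiments. Reference drugs were sodium stibogluconate and miltefosine.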

A short description of data set [2]: (§1) Cytotoxicity against African green monkey Vero cells assessed as cell viability after 72 hrs by MTT assay. In kind it is cell-based. The settings on record: chlorocebus sabaeus, Vero cells. The method, boiled down: (§2)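 Vero cells were used, with viability read by MTT assay and podophyllotoxin as the reference cytotoxic drug. CC50 (50% maximum cytotoxic concentration) was estimated with a preformed template following Huber and Koella. Values are mean ± S.D. of three independent experiments.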
(In general: Tetrazolium dyes change colour on reduction, which living cells bring about.)

Data set [3] can be described thus: (§3) Selectivity index, ratio of CC50 for African green monkey Vero cells to IC50 for amastigote stage of Leishmania donovani MHOM/IN/80/Dd8. In kind it is functional. The method, boiled down: (§4)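 SI was calculated as CC50 on Vero cells (MTT viability) divided by IC50 on L. donovani intramacrophagic amastigotes. IC50 came from four-parameter Hill regression and CC50 from a Huber–Koella template. Both are means of three independent experiments.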

For data set [4], the system named is Leishmania donovani. The experiment in a line: Ratio of Miltefosine IC50 to compound IC50 for amastigote stage of Leishmania donovani MHOM/IN/80/Dd8 infected in mouse J774.1 cells. The data set is classed as functional.
The subject of data set [5] is Leishmania donovani. The experiment in a line: Ratio of Sodium stibogluconate IC50 to compound IC50 for amastigote stage of Leishmania donovani MHOM/IN/80/Dd8 infected in mouse J774.1 cells. The data set is classed as functional.
In data set [6] the test system is Vero. The data set is described as §3. The data set is classed as functional. The method, boiled down: as §4
The test system of data set [7] is Vero. The data set is described as §1. The data set is classed as cell-based. The conditions noted are these: chlorocebus sabaeus, vero, 72 h. The essentials:
as §2

[8] abbreviates: Leishmania donovani, MHOM/IN/80/Dd8, J774.1, 72 h.

In turn, `CC1=CCCC(C)(C)C1/C=C/c1cc(C(=O)N2C/C(=C\c3ccc(OCc4ccccc4)cc3)C(=O)/C(=C/c3ccc(OCc4ccccc4)cc3)C2)no1` (stereo unspecified) displayed a concentration for half-maximal inhibition (IC50) with Leishmania donovani [1] (setting [8]) of over 40 µM.
With `COc1cc(/C=C2\CN(C(=O)c3cc(/C=C/C4C(C)=CCCC4(C)C)on3)C/C(=C\c3cc(OC)c(OC)c(OC)c3)C2=O)cc(OC)c1OC` (stereo unspecified), the CC50 at 72 h in data set [2] worked out at 25.3 µM. Moreover, the IC50 with Leishmania donovani [1] (setting [8]) came to 4.7 µM. Also, the “Ratio CC50/IC50” value in data set [3] came to 5.38.
For `COc1ccccc1/C=C1\CN(C(=O)c2cc(/C=C/C3C(C)=CCCC3(C)C)on2)C/C(=C\c2ccccc2OC)C1=O` (stereo unspecified), the IC50 in the data set on Leishmania donovani [1] (setting [8]) is over 20 µM.
With `CCCCCCCCCCCCCCCCOP(=O)([O-])OCC[N+](C)(C)C` [MILTEFOSINE], the IC50 with Leishmania donovani [1] (setting [8]) was 8.1 µM. Further, the “Ratio CC50/IC50” value in data set [3] worked out at 6.52.
Take `COc1cc(/C=C2\CN(C(=O)c3cc(/C=C/C4C(C)=CCCC4(C)C)on3)C/C(=C\c3ccc(O)c(OC)c3)C2=O)ccc1O` (stereo unspecified): in data set [2], the CC50 at 72 h is 23.4 µM. Also, it took 1.83 µM to reach half-maximal inhibition in the data set on Leishmania donovani [1] (setting [8]) (IC50). Also, the “Ratio CC50/IC50” value in data set [3] stood at 12.81.
For `COc1ccc(/C=C2\CN(C(=O)c3cc(/C=C/C4C(C)=CCCC4(C)C)on3)C/C(=C\c3ccc(OC)c(OC)c3)C2=O)cc1OC` (stereo unspecified), the CC50 at 72 h in data set [2] amounted to 45.8 µM. Further, in the data set with Leishmania donovani [1] (setting [8]), the IC50 was found to be 3.75 µM. Besides, the “Ratio CC50/IC50” value in data set [3] was 12.2.
Turning to `CCOc1cc(/C=C2\CN(C(=O)c3cc(/C=C/C4C(C)=CCCC4(C)C)on3)C/C(=C\c3ccc(O)c(OCC)c3)C2=O)ccc1O` (stereo unspecified), in data set [2], the CC50 at 72 h came to 27.7 µM. Further, the IC50 in the data set with Leishmania donovani [1] (setting [8]) stood at 6.1 µM. The “Ratio CC50/IC50” value in data set [3] came to 4.53.
Turning to `COc1ccc(/C=C2\CN(C(=O)c3cc(/C=C/C4C(C)=CCCC4(C)C)on3)C/C(=C\c3ccc(OC)cc3)C2=O)cc1` (stereo unspecified), the IC50 with Leishmania donovani [1] (setting [8]) is over 40 µM.
`COc1cc(/C=C2\CN(C(=O)c3cc(/C=C/C4C(C)=CCCC4(C)C)on3)C/C(=C\c3ccc(OCc4ccccc4)c(OC)c3)C2=O)ccc1OCc1ccccc1` (stereo unspecified): the cytotoxic concentration (CC50) at 72 h in data set [2] was over 400 µM. The Ratio IC50 amounted to 1.6 with Leishmania donovani [4] and 10 in the data set on Leishmania donovani [5]. This molecule also registered an IC50 in the data set with Leishmania donovani [1] (setting [8]) of 5.02 µM. Also, the “Ratio CC50/IC50” value in data set [3] was over 79.68.
Consider “SODIUM ANTIMONY GLUCONATE [listing 1 of 2 here]”, for which the Ratio CC50/IC50 with Vero [6] is over 7.53.
In the case of `CC1=CCCC(C)(C)C1/C=C/c1cc(C(=O)N2C/C(=C\c3ccc(Cl)cc3)C(=O)/C(=C/c3ccc(Cl)cc3)C2)no1` (stereo unspecified), the IC50 in the data set with Leishmania donovani [1] (setting [8]) is over 40 µM.
As for “SODIUM ANTIMONY GLUCONATE [listing 2 of 2 here]”, the CC50 in the data set with Vero [7] was over 400 µM. In addition, in the data set on Leishmania donovani [1] (j774.1), the IC50 turned out to be 53.1 µM.
